Most compounds without a hit are left out; they make up all but 2.9% or so of the library.
MEKK2 mut-MEK5 – MEK5 binding signal on mutant MEKK2 PB1, primary screen, biochemical, multiplex bead flow cytometry, Alexa488-MEK5; Alexa488-MEK5 binding to MEKK2 mutant; percent response, % at 10 µM; actives 0.35% (n = 290,000); in the data active means percent response above about 24%, passing the limit was not always enough
MEKK2 WT-MEK5 – modulators of MEK5 binding to wildtype MEKK2, primary screen, biochemical, multiplex bead flow cytometry, Alexa488-MEK5 | Mitogen-activated protein kinase kinase kinase 2 (Homo sapiens), Q9Y2U5 | Alexa488-MEK5 binding to MEKK2 WT; actives lie on both sides | binding response (% of control), % at 10 µM | actives 1.1% (n = 290,000) | AID 1531, 2009; in the data active means binding response below about 67% or above about 130%
Dynein cargo inh – inhibitors of GR-EGFP nuclear translocation, primary screen, dynein cargo transport inhibitor project, imaging, high-content, 3617.4 mouse cells; test concentration mostly 20 µM; stimulated with dexamethasone, 1 µM; stronger effect = lower value; z-score, hits read low; actives 0.47% (n = 220,000);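 active means plate z-score of nuclear minus cytoplasmic receptor signal below a set negative limit, without overly bright fluorescence or cell loss, cut at about -3.5 in these data, passing the limit was not always enough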;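 further: z-score of nuclear minus cytoplasmic ring GR-EGFP intensity difference per well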
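Buffer or medium – tet-free medium with charcoal-stripped serum · Signal – automated 10x imaging of fixed Hoechst-stained cells · Also added – dexamethasone agonist, 1.0 µM final, for 30 min · Incubation – induction 48 h, compound 1 h, agonist 30 min · Read-out – GR-EGFP nuclear translocation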
Beta2AR agonist – beta2AR agonists driving receptor internalization, primary screen, cell-based, FAP fluorogen, flow cytometry. Beta-2 adrenergic receptor (Homo sapiens), P07550. Am2.2-beta2AR cells. response, % (concentration not given with the values). actives 0.43% (n = 340,000). AID 504454, 2011;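 active means response above a set limit, near 3 SD of response in nonfluorescent compounds, cut at about 42% in these data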
ATG4B inh – ATG4B protease inhibitors, primary screen, biochemical, fluorescence, uHTS. ATG4B cleavage of LC3-PLA2, NBD-HPC fluorescence, 1 h. Cysteine protease ATG4B (Homo sapiens), Q9Y4P1. AID 504462, 2011. actives 0.51% (n = 340,000). inhibition, % at 8.33 µM; in the data active means inhibition above about 40%
MEKK3 PB1 HTS – modulators of MEKK3-MEK5 PB1 binding, primary screen, biochemical, wildtype MEKK3, multiplex bead flow cytometry, Alexa488-MEK5. bead-based flow cytometry, Alexa488-MEK5 binding to MEKK3; actives lie on both sides; 0 = blocked by unlabeled MEK5, 100 = vehicle. actives 1.4% (n = 290,000). binding response (% of control), % at 10 µM;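 active means binding response more than 3 SD above or below the average of its plate-row segment, actives on both sides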;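 further: Alexa488 bead fluorescence after subtracting the streptavidin-only scavenger bead signal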
Target sequence (Q99759 whole entry, looked up): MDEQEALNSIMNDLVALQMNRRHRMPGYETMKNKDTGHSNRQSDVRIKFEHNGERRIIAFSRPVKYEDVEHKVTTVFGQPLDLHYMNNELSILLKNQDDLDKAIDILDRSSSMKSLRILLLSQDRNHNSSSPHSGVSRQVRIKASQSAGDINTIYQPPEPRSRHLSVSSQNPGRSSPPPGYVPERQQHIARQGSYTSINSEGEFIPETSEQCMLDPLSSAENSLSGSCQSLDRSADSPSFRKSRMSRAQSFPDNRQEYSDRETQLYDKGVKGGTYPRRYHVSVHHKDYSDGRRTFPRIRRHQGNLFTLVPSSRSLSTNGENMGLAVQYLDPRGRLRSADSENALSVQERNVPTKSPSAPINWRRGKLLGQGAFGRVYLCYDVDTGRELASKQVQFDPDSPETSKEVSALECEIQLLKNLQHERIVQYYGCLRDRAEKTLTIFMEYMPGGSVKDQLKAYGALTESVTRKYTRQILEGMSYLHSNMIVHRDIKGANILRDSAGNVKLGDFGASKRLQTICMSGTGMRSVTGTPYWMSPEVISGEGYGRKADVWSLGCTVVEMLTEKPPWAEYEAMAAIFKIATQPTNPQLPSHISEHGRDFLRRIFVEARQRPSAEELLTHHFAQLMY
ATG4B confirm – ATG4B protease inhibitors, retest, confirmation, biochemical, fluorescence, single concentration. shares compounds with ATG4B inh. ATG4B protease fluorescent substrate cleavage assay. inhibition, % at 8.33 µM. actives 92% (n = 320); in the data active means inhibition above about 39%
PLA2 counter – PLA2 enzyme inhibition, counter-screen for ATG4B inhibitor project, biochemical, single concentration, uHTS hits; shares compounds with ATG4B inh; AID 588402, 2011; actives 66% (n = 1,600); purified PLA2, NBD-C6-HPC fluorescence, 45 min; inhibition, % at 8.33 µM; in the data active means inhibition above about 50%
A number is an active result; n = inactive; x = no result given.

SMILES	MEKK2 mut-MEK5	MEKK2 WT-MEK5	Dynein cargo inh	Beta2AR agonist	ATG4B inh	MEKK3 PB1 HTS	PLA2 counter	others
Cc1ccc(COc2ccc(/C=N/O)cc2)cc1	n	n	n	n	n	n	x
COC(=O)NNC(=O)COc1ccc(Br)c(C)c1	n	n	n	n	n	n	x
O=C(COC(=O)Cc1ccc(F)cc1)NC(=O)c1ccccc1	x	x	x	n	n	x	x
CC(C)NC(=O)NC(=O)CSc1nnc(COc2ccccc2F)n1C(C)C1CC2CCC1C2 (stereo not drawn)	n	n	n	n	42	n	n
Cc1ccc(S(=O)(=O)N(CC(=O)Nc2cccc([N+](=O)[O-])c2)C2CCCCC2)cc1	n	n	n	n	45	n	51
COc1cnc(SCc2c(Cl)cccc2Cl)nc1Cl	n	n	n	n	50	n	n	ATG4B confirm=59
COc1ccc(C)cc1S(=O)(=O)N(CC(=O)Nc1cccc([N+](=O)[O-])c1)c1cc(C)cc(C)c1	n	n	n	n	83	n	86
COC(=O)N/N=C/c1cn(Cc2c(Cl)cccc2Cl)c2ccccc12	n	n	n	n	42	n	51
O=[N+]([O-])c1ccc(Cl)c(C2Nc3cccc4cccc(c34)N2)c1	n	n	n	n	54	n	71
C#CCNC(=O)C1=C[C@@H](C2CCCCC2)[C@H](CCCO)[C@@H](OCC)O1	n	n	n	n	n	n	x
Cc1ccc(-c2nnc(SCc3ccccc3F)o2)cc1	n	n	n	n	48	n	n	ATG4B confirm=69
O=C(Nc1cccc(O)c1)N1CCOCC1	n	n	n	n	n	n	x
Cc1cc(Cl)ccc1Oc1ccc(C(N)=O)cc1[N+](=O)[O-]	n	n	n	n	53	n	n
CCN(CC)CCn1c(NC(=O)c2ccccc2O)nc2ccccc21	n	n	x	n	n	n	x
C#CCOCCOCCOCCNc1nc(N2CCN(C(=O)[C@H](C)n3cc(CCCN=C(N)N)nn3)CC2)nc(N2CCN(C(=O)[C@H](CCCCN)n3cc(CCCC)nn3)CC2)n1	n	n	n	x	x	n	x
CN(C)c1ccc(/C=C/c2ccc3ccccc3n2)cc1	n	n	n	n	n	n	x
O=C(N/N=C/c1coc2ccccc2c1=O)c1cn(-c2ccccc2)nc1-c1ccccc1	n	n	n	57	92	n	94
COC(=O)N/N=C/c1cn(Cc2ccc(Cl)cc2Cl)c2ccccc12	n	n	n	n	53	n	61
CC(C)Cn1c(SC(C)C(=O)Nc2ccc3c(c2)OCCO3)nc2ccccc2c1=O (stereo not drawn)	n	n	n	n	49	n	55
O=C(NC(=S)Nc1ccc(F)c(Cl)c1)C1CC1	n	n	x	n	n	n	x
CCN(CC)c1ccc(/C=N/NC(=S)NCc2ccccc2)c(O)c1	n	n	n	n	49	n	n
CCCn1c(=O)c2ccccc2n2c(SCC(N)=O)nnc12	n	n	x	n	n	n	x
COc1ccc(S(=O)(=O)N(C)C)cc1NC(=O)COC(=O)c1nn(C)c(=O)c2ccccc12	n	n	n	n	n	n	x

Screens deposited in PubChem by several laboratories.
